From PubChem BioAssay
Shown are actives, neighbours in structure and some others; about 4.9% of the full set was active somewhere.
NPY-Y1 antag: blocks the human neuropeptide Y Y1 receptor; HEK293-CNG Y1 cells, membrane potential fluorescence; NPY at EC95, then isoproterenol; inhibition, % at 3.6 µM; 200,000 compounds, 1% hits; AID 1040;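 active = inhibition above the campaign mean inhibition of all tested compounds plus 3 SD, cut at about 20% in these data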;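 also: 0% = DMSO wells given NPY plus isoproterenol and 100% = isoproterenol alone without NPY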
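Benchmarks – high control isoproterenol alone, low control NPY with isoproterenol · Material – HEK293 Y1/CNG channel cell line · Times – dye 3 h, compound 60 min room temperature, stimulation 45 min · Probe or stimulus – NPY (25 nM), isoproterenol (1 µM), Ro 20-1724 (25 µM) · Evaluation – % inhibition of NPY effect · Signal – fluorescence, membrane potential probe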
WT yeast gro inh: growth inhibition of WT yeast, mitochondrial fusion screen; mitochondrial fusion phenotypic screen, WT strain; inhibition, % at 10 µM; 190,000 compounds, 2.1% hits; AID 1362; in the data active = inhibition above about 58%; tested in S. cerevisiae
RAM network inh: inhibitors of the yeast RAM network | S. cerevisiae dse1pr::URA3 reporter, 5-FOA growth OD615, 2 d; analog-sensitive cbk1-as2 kinase mutant strain | inhibition, % at 50 µM | 190,000 compounds, 1.8% hits | AID 868;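 active = inhibition above a set limit, 3 SD over mean compound inhibition, cut at about 8.4% in these data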;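 also: 0% = DMSO-only wells with no growth and 100% = 10 µM 1-NA-PP1 full growth; inhibition rescues growth on 5-FOA so higher OD means more RAM inhibition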
NPY-Y2 PAM-ag: potentiates or activates human NPY-Y2 receptor. P49146. cells expressing NPY-Y2, potentiator/agonist read-out. activation, % at 3.6 µM. 220,000 compounds, 0.45% hits. AID 1359; in the data active = activation above about 27%;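 also: cells stimulated with NPY near EC25 plus isoproterenol at EC100; 0% = vehicle plus submaximal agonist and 100% = vehicle plus saturating agonist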
Target sequence (P49146 whole entry, looked up): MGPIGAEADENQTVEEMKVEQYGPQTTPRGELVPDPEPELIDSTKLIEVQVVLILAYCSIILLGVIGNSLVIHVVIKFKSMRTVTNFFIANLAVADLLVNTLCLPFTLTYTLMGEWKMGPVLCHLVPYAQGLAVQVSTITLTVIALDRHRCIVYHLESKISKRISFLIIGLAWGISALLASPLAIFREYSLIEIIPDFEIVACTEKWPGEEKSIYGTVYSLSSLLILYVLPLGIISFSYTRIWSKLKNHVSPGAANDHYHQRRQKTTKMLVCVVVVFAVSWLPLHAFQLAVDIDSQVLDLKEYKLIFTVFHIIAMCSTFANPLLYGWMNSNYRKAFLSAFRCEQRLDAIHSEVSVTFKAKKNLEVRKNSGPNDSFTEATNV
NPY Y2 blocker: antagonists of human neuropeptide Y receptor Y2; inhibition, % at 2.7 µM; NPY-Y2 expressing cells, antagonist mode; 140,000 compounds, 0.99% hits; P49146; in the data active = inhibition above about 17%;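 also: 0% = vehicle with agonist challenge and 100% = reference antagonist with challenge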
NPY-Y1 PAM-ag: human NPY-Y1 potentiation or agonism, primary screen; P25929; NPY-Y1 expressing cells, potentiator/agonist activation; activation, % at 3.6 µM; 220,000 compounds, 0.37% hits; in the data active = activation above about 33%, passing the limit was not always enough;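 also: cells stimulated with NPY at EC10 then isoproterenol at EC100; 0% = low agonist plus stimulus and 100% = saturating agonist plus stimulus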
NPY1 antag ctr: counter-screen for NPY-Y2 antagonists: human NPY-Y1 antagonism; shares compounds with NPY Y2 blocker; inhibition, % at 3.6 µM; cell-based NPY-Y1 antagonism counterscreen; AID 1256; 710 compounds, 19% hits; in the data active = inhibition above about 20%;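 also: cells challenged with NPY then isoproterenol with cAMP sensed through a CNG channel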
NPY-Y2 ant conf: human NPY-Y2 antagonism, confirmation | shares compounds with NPY Y2 blocker | HEK293 NPY-Y2 CNG channel, membrane potential fluorescence | inhibition, % at 2.8 µM | 710 compounds, 32% hits | AID 1257;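 active = mean inhibition of triplicate wells above the hit cutoff set in the primary screen, cut at about 17% in these data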;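 also: 0% = DMSO with NPY challenge and 100% = BIIE0246 high control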
* marks the source's active call; other numbers are inactive results; / = no result given.

SMILES | NPY-Y1 antag | WT yeast gro inh | RAM network inh | NPY-Y2 PAM-ag | NPY Y2 blocker | NPY-Y1 PAM-ag | NPY1 antag ctr | NPY-Y2 ant conf
CC(C)CCn1c(-c2nonc2N)nc2ccccc21 | 17 | 1 | 10* | -32 | 18* | -54 | 12 | 13
COc1ccc(N(C(=O)CNS(=O)(=O)c2ccccc2)C(C(=O)NCc2ccco2)C(C)C)cc1 (configuration not stated) | -2 | -19 | -1 | 8 | / | 10 | / | /
COC(=O)c1cc(-c2ccc(S(=O)(=O)N3CCCCC3)cc2)c(C(F)(F)F)s1 | / | / | / | -9 | / | 11 | / | /
O=c1oc2ccccc2c(Nc2ccc3ncccc3c2)c1[N+](=O)[O-] | 2 | 9 | 6 | -3 | 2 | -26 | / | /
O=C(c1cc2sccc2n1Cc1ccccc1)N1CCc2ccccc21 | 17 | -34 | 4 | -25 | 20* | 0 | 10 | 12
COCCCn1c(=N)c(C(=O)NCc2ccc3c(c2)OCO3)cc2c(=O)n3ccccc3nc21 | 17 | 8 | 2 | -9 | 20* | 7 | 14 | 9
O=C(CN1CCN(CCN2C(=O)c3cccc4cccc(c34)C2=O)CC1)c1ccc(F)cc1 | 1 | 19 | 0 | -20 | 2 | 0 | / | /
O=C(c1cccc(C(=O)N2CCN(Cc3ccccc3)CC2)c1)N1CCN(Cc2ccccc2)CC1 | -2 | 4 | 0 | 1 | 1 | 17 | / | /
CCN(CC)S(=O)(=O)c1ccc(N2CCOCC2)c(NC(=O)c2cccc(C#N)c2)c1 | 8 | -4 | 0 | 1 | / | -28 | / | /
COc1ccc(/C=N/Nc2ncc(-c3ccccc3)cn2)c(OC)c1 | 1 | 28 | 2 | 4 | 5 | -15 | / | /
Cc1nn(C(C)(C)C)c(OC(=O)c2cccs2)c1Sc1ccccc1 | 13 | 83* | 11* | 7 | 26* | -18 | 11 | 6
O=P(CCCCCCCCCP(=O)(c1ccccc1)c1ccccc1)(c1ccccc1)c1ccccc1 | -7 | 16 | -1 | -16 | 18* | 27 | 2 | 111*
O=C(CNc1ccc2c(c1)OCO2)N/N=C\c1ccccc1Cl | 10 | 8 | 1 | -9 | 40* | -42 | 4 | 9
O/N=C/c1cc(Br)ccc1OCc1ccccc1F | 8 | / | / | -7 | 11 | 3 | / | /
Cc1cccc(NC(=O)c2ccc(N3CCOCC3)c([N+](=O)[O-])c2)n1 | 0 | 20 | 1 | -2 | / | -12 | / | /
Nc1nc(CN2CCC(Cc3ccccc3)CC2)nc(Nc2ccccc2)n1 | 13 | 21 | -1 | -7 | 19* | -46 | 16 | 15
Cc1ccc(-n2nc(C(=O)c3ccccc3)n3c(=O)c(Cc4ccccc4)nnc23)cc1 | 17 | 30 | 2 | -21 | 18* | -41 | 73* | 99*
Cc1[nH]c2ccccc2c1C(C[N+](=O)[O-])c1cccc(O)c1 (configuration not stated) | -3 | 14 | 1 | 11 | / | 11 | / | /
CCOc1ccc(-n2c(-c3ccccc3)nnc2-c2ccccc2)cc1 | 10 | 9 | 2 | -24 | 21* | -32 | 7 | 15
CCOc1ccc(Oc2c(/C=N/NC(C)=O)c(C)nn2-c2ccccc2)cc1 | 12 | -8 | 3 | -11 | 32* | -56 | 16 | 31*
Cc1c(NC(=O)c2ccc(COc3ccc4ccccc4c3)o2)c(=O)n(-c2ccccc2)n1C | 8 | 6 | 2 | -4 | 18* | -11 | 15 | 9
O=C(CN1C(=O)c2ccccc2C1=O)Nc1nccs1 | / | / | / | 8 | / | 15 | / | /
O=C(COC(=O)/C=C/c1ccc(Cl)cc1)Nc1ccccc1-c1ccccc1 | -2 | 2 | 8.7* | 10 | 22* | 5 | 20 | 17*
CCOC(=O)c1ccccc1NC(=O)Cn1c(-c2nonc2N)nc2ccccc21 | 18 | 14 | 1 | -24 | 35* | -20 | 23* | 30*
NNC(=O)Cn1c(SCc2ccccc2)nc2ccccc21 | -4 | 24 | -1 | 11 | 22* | -11 | -3 | 4
SMILES | NPY-Y1 antag | WT yeast gro inh | RAM network inh | NPY-Y2 PAM-ag | NPY Y2 blocker | NPY-Y1 PAM-ag | NPY1 antag ctr | NPY-Y2 ant conf
Clc1ccccc1-c1nc2ccccc2c2nc3ccccc3n12 | 0 | 20 | 0 | -4 | 18* | -9 | 17 | 13
N=c1c2c(n(Cc3ccc(F)cc3)c3c1CCC3)CCCC2 | 8 | 55 | 2 | 6 | / | 31 | / | /
Cc1ccc(-c2nn3c(C)nnc3c3ccccc23)cc1S(=O)(=O)NC(C)c1ccccc1 (configuration not stated) | 4 | -1 | 4 | -26 | 18* | -8 | 12 | 19*
Cc1ccc(OCCN2C(=O)S/C(=C\c3ccc(C)o3)C2=O)cc1 | 4 | -1 | 8 | -5 | 17* | -3 | 5 | 6
Cc1ccc(N2C(=O)CSC2c2ccc3c(c2)OCO3)cc1 (configuration not stated) | 0 | -2 | 1 | 1 | 18* | -1 | 2 | 2
CC(=O)Nc1ccc(-c2csc(Nc3cccc(C)n3)n2)cc1 | -9 | 6 | -1 | 13 | / | 19 | / | /
Cc1cc(C)n(-c2nc3ccccc3nc2N2CCC(C)CC2)n1 | 11 | -5 | -1 | -3 | 7 | 2 | / | /
Cc1cc(C(=O)CSc2nnc(-c3ccc(Cl)cc3)n2C)c(C)n1CC1CCCO1 (configuration not stated) | 11 | 10 | 3 | 5 | 4 | 2 | / | /
O=C(NC1CCCCCC1)c1c2c(nc3ccccc13)CCN(Cc1ccccc1)C2 | 10 | -15 | 1 | -6 | 56* | 6 | 81* | 67*
c1sc2[n+](c1C13CC4CC(CC(C4)C1)C3)CCS2 | -3 | -6 | 1 | 10 | 4 | -24 | / | /
N#Cc1nc(COc2ccccc2)oc1N1CCCCC1 | 6 | 8 | 0 | 0 | 5 | -8 | / | /
CCCC(=O)Nc1cc(OC)c(NC(=O)NC2CCCCC2)cc1OC | -2 | 5 | 2 | 12 | 8 | 3 | / | /
Cc1cccc(-c2nc3ccccc3c(=O)n2NC(=O)c2ccc([N+](=O)[O-])c(C)c2)c1 | 7 | 9 | 4 | 7 | 6 | -20 | / | /
O=C1Cc2ccccc2C(=O)N1CCc1ccccc1 | 3 | 15 | 0 | 5 | -1 | 12 | / | /
CC(C)(C)c1ccc(NC(=S)NCc2cccnc2)cc1 | / | / | / | 6 | / | 14 | / | /
CCCCN1C2=NCCCN2c2cc(C)c(C)cc21 | 13 | -14 | 0 | -6 | 22* | -13 | 11 | 6
